Reference: ChEMBL document CHEMBL1143300, “Synthesis and activity evaluation of benzoylurea derivatives as potential antiproliferative agents” (Bioorg Med Chem Lett, 2009)
Calls of active or inactive are those of the source. The calls are words filed in the database; no cut-off is given here.

Key:
Type in all cases: functional, cell-based
CCRF-CEM [1] = assay: Antiproliferative activity against human CEM cells after 72 hrs by MTT assay
Summary of the method: (§1)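 MTT read-out of tumour cell proliferation after 72 h of drug exposure. IC50 is the drug concentration giving 50% inhibition of proliferation. Each experiment was repeated three times under identical conditions.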

HepG2 = assay: Antiproliferative activity against human HepG2 cells after 72 hrs by MTT assay; conditions: HepG2, 72 h; summary of the method: as §1
SMMC-7721 = assay: Antiproliferative activity against human SMMC7721 cells after 72 hrs by MTT assay; conditions: SMMC-7721, 72 h; summary of the method: as §1
CCRF-CEM [2] = assay: Effect on apoptosis-mediated morphological changes in human CEM cells at 3.2 uM after 12 hrs by Giemsa staining
Summary of the method: (§2)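 After 12 h of drug incubation, CEM cells were spun onto slides by cytospin, air-dried, fixed with methanol and Giemsa-stained. Morphology was examined at 400× magnification.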

Bel-7402 = assay: Antiproliferative activity against human Bel7402 cells after 72 hrs by MTT assay; conditions: Bel-7402, 72 h; summary of the method: as §1
CCRF-CEM [3] = assay: Effect on necrosis-mediated morphological changes in human CEM cells assessed as destruction of cytoplasm and nucleic membrane at IC75 after 12 hrs by Giemsa staining; summary of the method: as §2
CCRF-CEM [4] = assay: Cell cycle arrest in human CEM cells assessed as accumulation at G2/M phase at 3.2 uM after 12 hrs by flow cytometry; conditions: 0.1 uM, in the assay text read “0.1 uM” for “3.2 uM”
Summary of the method: (§3)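 CEM cells were left untreated or drug-exposed for 12 h at 37 °C, then collected, fixed in methanol and DNA-stained with a fluorescent dye. Cell-cycle distribution was read by flow cytometry using a conventional cell cycle protocol, with untreated cells as reference.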

CCRF-CEM [5] = assay: Cell cycle arrest in human CEM cells assessed as accumulation at G2/M phase at 0.1 uM after 12 hrs by flow cytometry; summary of the method: as §3
CCRF-CEM [6] = assay: Cell cycle arrest in human CEM cells assessed as accumulation at G2/M phase at 0.69 uM after 12 hrs by flow cytometry; summary of the method: as §3
CCRF-CEM [7] = assay: Effect on necrosis-mediated morphological changes in human CEM cells assessed as destruction of cytoplasm and nucleic membrane at 0.69 uM after 12 hrs by Giemsa staining; summary of the method: as §2

SMILES: CC(Br)C(=O)Nc1cccc(CC(=O)NC(N)=O)c1 (configuration not stated)
- IC50 (CCRF-CEM [1]): > 20000 nM

SMILES: O=C(CBr)Nc1cccc(C(=O)NC(=O)Nc2ccc3c(c2)OCO3)c1
- IC50 (CCRF-CEM [1]): 1500 nM

SMILES: NC(=O)NC(=O)/C=C/c1cccc(NC(=O)CBr)c1
- IC50 (CCRF-CEM [1]): 1380 nM

SMILES: CC(Br)C(=O)Nc1cccc(C(=O)NC(N)=O)c1 (configuration not stated)
- IC50 (HepG2): 1200 nM
- IC50 (SMMC-7721): 9260 nM
- Activity (CCRF-CEM [2]): Active
- IC50 (Bel-7402): 1120 nM

SMILES: O=C(CBr)Nc1cccc(C(=O)NC(=O)Nc2ccccn2)c1
- IC50 (HepG2): 900 nM
- IC50 (CCRF-CEM [1]): 700 nM
- Activity (CCRF-CEM [3]): Active
- IC50 (SMMC-7721): 930 nM
- IC50 (Bel-7402): 1200 nM

SMILES: NC(=O)NC(=O)Cc1cccc(NC(=O)CCl)c1
- IC50 (CCRF-CEM [1]): 12600 nM

SMILES: COc1cc(NC(=O)NC(=O)c2cccc(NC(=O)C(C)Br)c2)cc(OC)c1OC (configuration not stated)
- IC50 (CCRF-CEM [1]): 1330 nM

SMILES: CNC(=O)NC(=O)c1cccc(NC(=O)C(C)Br)c1 (configuration not stated)
- IC50 (CCRF-CEM [1]): 9320 nM

SMILES: CC(Br)C(=O)Nc1cccc(C(=O)NC(=O)Nc2ccccc2)c1 (configuration not stated)
- IC50 (CCRF-CEM [1]): > 20000 nM

SMILES: CNC(=O)NC(=O)c1cccc(NC(=O)C(C)Cl)c1 (configuration not stated)
- IC50 (CCRF-CEM [1]): > 20000 nM

SMILES: CNC(=O)NC(=O)c1cccc(NC(=O)CBr)c1
- IC50 (CCRF-CEM [1]): 3160 nM

SMILES: CNC(=O)NC(=O)c1cccc(NC(=O)CCl)c1
- IC50 (CCRF-CEM [1]): 9100 nM

SMILES: CC(Br)C(=O)Nc1cccc(C(=O)NC(=O)Nc2ccc3c(c2)OCO3)c1 (configuration not stated)
- IC50 (CCRF-CEM [1]): 12100 nM

SMILES: CC[C@]1(O)C[C@H]2CN(CCc3c([nH]c4ccccc34)[C@@](C(=O)OC)(c3cc4c(cc3OC)N(C=O)[C@H]3[C@@](O)(C(=O)OC)[C@H](OC(C)=O)[C@]5(CC)C=CCN6CC[C@]43[C@@H]65)C2)C1 [VINCRISTINE]
- Activity (CCRF-CEM [4]): Active
- Activity (CCRF-CEM [5]): Active
- IC50 (SMMC-7721): 52200 nM
- IC50 (Bel-7402): 40 nM

SMILES: O=C(CBr)Nc1cccc(C(=O)NC(=O)Nc2ccccc2)c1
- IC50 (CCRF-CEM [1]): 5010 nM

SMILES: CC(Br)C(=O)Nc1cccc(C(=O)NC(=O)Nc2ccccn2)c1 (configuration not stated)
- IC50 (CCRF-CEM [1]): 6230 nM

SMILES: COc1cc(NC(=O)NC(=O)c2cccc(NC(=O)CBr)c2)cc(OC)c1OC
- IC50 (HepG2): 820 nM
- Activity (CCRF-CEM [6]): inactive
- IC50 (CCRF-CEM [1]): 330 nM
- IC50 (SMMC-7721): 670 nM
- Activity (CCRF-CEM [7]): Active
- IC50 (Bel-7402): 1400 nM
